5HT1E ag – 5-HT1E (human) receptor agonism. CHO 5-HT1E Ga15 NFAT-bla reporter, FRET; 0% DMSO wells, 100% control agonist wells. P28566. activation, % at 6 µM. AID 574. 65,000 tested, 0.69% active;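 active = activation above a set limit, the screen-wide mean activation plus 3 SD, cut at about 8.5% in these data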
S1P3 agonist – agonists of human S1P3 receptor | 60,000 tested, 0.1% active | AID 373 | S1P3 NFAT-BLA reporter cells, agonism, FRET ratio; relative to 1 µM S1P, basal subtracted | activation, % at 4.5 µM;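 active = activation above the screen-wide mean plus 3 SD, cut at about 4.5% in these data, passing the limit was not always enough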
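Material: Human S1P3 NFAT-BLA reporter CHO cells | Incubation: Overnight plating, 4 h compound 37 °C, 2 h substrate RT | Signal: FRET β-lactamase substrate fluorescence, excitation 405 nm, 460/535 nm emission ratio, background-subtracted | Compound: 4.5 µM final, single dose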
HTR1A agonist – 5-HT1a (human) receptor agonism; CHO 5-HT1a Ga15 NFAT-bla reporter, FRET ratio; 0% basal, 100% maximal reference agonist; activation, % at 10 µM; 65,000 tested, 0.56% active;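 active = activation above the screen-wide mean activation plus 3 SD, cut at about 19% in these data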
5-HT1A blocker – blocks the human serotonin 5-HT1a receptor | CHO 5-HT1a Ga15 NFAT-bla reporter, antagonist mode | inhibition, % at 10 µM | 62,000 tested, 0.68% active;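 active = inhibition above the mean of all tested compounds plus 3 SD, cut at about 43% in these data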;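 also: receptor stimulated by 5-CT agonist at 100 nM near EC80; beta-lactamase reporter measured by ratiometric fluorescence of a cleavable substrate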
S1P1 ag-PAM – activates or potentiates agonism at human S1P1 receptor | P21453 | S1P1 CRE-bla cells, forskolin, beta-lactamase FRET, potentiator mode; S1P1 agonist co-added at EC20, 2 nM; 100% = saturating reference agonist, 0% = basal | activation, % at 9.5 µM | 56,000 tested, 0.57% active;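 active = activation above a cutoff set at the mean activation of all tested compounds plus 3 SD, cut at about 54% in these data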;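 also: forskolin at 4 µM as EC80 and the EC20 agonist is SEW2871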
Target sequence (P21453 whole entry, looked up): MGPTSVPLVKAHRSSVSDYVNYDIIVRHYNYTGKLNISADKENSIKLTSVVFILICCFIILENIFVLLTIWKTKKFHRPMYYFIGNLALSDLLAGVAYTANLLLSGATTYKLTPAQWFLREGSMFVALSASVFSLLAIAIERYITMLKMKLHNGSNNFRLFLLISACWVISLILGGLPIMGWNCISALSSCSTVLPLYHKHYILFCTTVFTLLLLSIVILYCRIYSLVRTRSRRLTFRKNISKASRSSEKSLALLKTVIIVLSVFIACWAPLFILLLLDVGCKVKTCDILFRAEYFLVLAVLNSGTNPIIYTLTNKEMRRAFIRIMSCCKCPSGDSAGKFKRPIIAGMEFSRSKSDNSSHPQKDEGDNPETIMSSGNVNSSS
5HT1E antag – 5-HT1E (human) receptor antagonism; CHO 5-HT1E Ga15 NFAT-bla reporter, FRET, antagonist; inhibition, % at 6 µM; 65,000 tested, 0.99% active; AID 571;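 active = inhibition above a set limit, the mean inhibition across every tested compound plus 3 SD, cut at about 29% in these data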;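 also: signal is the 460 over 535 nm emission ratio of beta-lactamase substrate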
Each line names hits and unclear results; the compound was inactive in the other large screens. In the library only some 3% were active in any assay of this set; here they are far more common.

COc1ccc(OC)c(C2=Nn3c(nnc3-c3cccc(OC(C)C)c3)SC2)c1	5HT1E antag 38
CCCCCn1c(N(C)Cc2ccccc2)nc2c1c(=O)[nH]c(=O)n2C	none
CN(C)CCCN1c2ccccc2Sc2ccccc21	none (no result: 5-HT1A blocker)
CC(C)c1ccc2oc(-c3cc(N)ccc3O)nc2c1	S1P1 ag-PAM 64
Nc1c(Br)cc(Br)c(N2CCCC2=O)c1Br	none
C=C(C)c1cccc(C(C)(C)NC(=O)NCC2COCCO2)c1 (configuration not stated)	none
O=C(COC(=O)c1ccco1)NCc1ccco1	none
CCOC(=O)C1=C(C)NC(=O)NC1c1ccc2c(c1)OCCO2 (configuration not stated)	none
COc1ccc(S(=O)(=O)N2CCCC(C(=O)NCc3ccccn3)C2)cc1 (configuration not stated)	none
CCCN(C#N)c1nc(NCC)nc(NC(C)C)n1	5HT1E antag 29
CCCCn1c(=N)n(CC(O)COc2ccc(C)cc2)c2ccccc21 (configuration not stated)	5-HT1A blocker 53
O=S(=O)(c1ccc(S(=O)(=O)N(Cc2ccc(F)cc2)C2CCCC2)cc1)N1CCCC1	5HT1E antag 31
COC(=O)CSc1nnc(CNC(=O)Cc2ccccc2)n1C	none
N=c1sccn1CC(=O)Nc1ccccc1-c1ccccc1	none (no result: S1P3 agonist, S1P1 ag-PAM)
Brc1ccccc1-c1nnc(CSc2nncn2-c2ccccc2)o1	HTR1A agonist 171.1
COc1cccc(C(=O)Cn2c(=O)n(CC3CCCO3)c(=O)c3ccccc32)c1 (configuration not stated)	none (no result: S1P3 agonist, S1P1 ag-PAM)
Cc1cccc(NC(=O)CCNS(=O)(=O)c2cccc3nsnc23)c1	5HT1E ag 38.2 (no result: S1P3 agonist, S1P1 ag-PAM)
O=S(=O)(CCSc1nc2ccccc2o1)c1nc2ccccc2s1	5-HT1A blocker 47.3
COCCn1c(=O)[nH]c2cc(C(=O)NCCN3CCN(c4ccccc4F)CC3)ccc2c1=O	5-HT1A blocker 52 (no result: S1P3 agonist, S1P1 ag-PAM)
CC1CN(C(=O)Cc2ccc(-c3ccccc3)cc2)CC(C)O1 (configuration not stated)	none
CC1CCc2nn(CC(=O)NC3CCCC3)cc2C1 (configuration not stated)	HTR1A agonist 40.0
CCOC(=O)C1CCN(CC(=O)Nc2c(C(=O)OC)[nH]c3ccc(Cl)cc23)CC1	5HT1E antag 28.7
CCOC(=O)CC(=O)CSc1ccc2nnc(-c3cccc(F)c3)n2n1	none
COCCN1C(=O)c2oc3cc(C)c(C)cc3c(=O)c2C1c1ccc(O)cc1 (configuration not stated)	none
CC(=O)N1CCc2cc(S(=O)(=O)NC(CC(C)C)C(=O)Nc3ccc4c(c3)OCCO4)ccc21 (configuration not stated)	none
COc1ccccc1N1CCN(C(=O)C2c3ccccc3Oc3ccccc32)CC1	5-HT1A blocker 55, 5HT1E antag 42
COc1ccccc1N1CCN(Cc2ccc(Br)o2)CC1	none
COc1ccc(S(=O)(=O)NCc2ccccn2)c(Cl)c1Cl	none
COc1ccc(NC(=O)C2=C(C)C(=O)OC23CCC(C)CC3)c(OC)c1 (configuration not stated)	none
Nn1cc(-c2ccccc2)nc1SCC(=O)N1CCN(S(=O)(=O)c2ccc(Cl)cc2)CC1	none
Clc1ccc(OCc2nc(-c3ccncc3)no2)c(Br)c1	S1P1 ag-PAM 72.0
COc1cc2c(cc1OC)CN(C(=O)c1ccc(OC)c(S(=O)(=O)N3CCOCC3)c1)CC2	none
c1cc(Nc2ncnc3sccc23)cc(-c2nnc3n2CCCCC3)c1	5HT1E antag 29.8
COc1ccc2nc3sc(C(=O)N4CCN(C)CC4)cc3cc2c1	5HT1E ag 25
Cc1noc(C)c1COc1cccc(C(=O)OCC(=O)N2CC(=O)Nc3ccccc32)c1	5HT1E antag 38.2
Cc1cc(/C=c2/sc3nc4ccccc4n3c2=O)c(C)n1-c1ccccn1	S1P1 ag-PAM 101 (no result: 5-HT1A blocker)
Cc1cccc2cc(C#N)c(N3CCN(C)CC3)nc12	5HT1E ag 23.4
Cc1cc(C2=CC(C)(c3cc(C)oc3C)Nc3nc(C(F)(F)F)nn32)c(C)o1 (configuration not stated)	5-HT1A blocker 60
Nc1nc2ccc(OC(F)(F)F)cc2s1	HTR1A agonist 23.7 (no result: 5-HT1A blocker)
Cc1ccc2[nH]c3c(c2c1)CN(C(=O)CN1CCN(c2ccccc2F)CC1)CC3	none
CSc1nc2ccccc2n1CC(=O)Nc1ccc(C)c(C)c1	5HT1E ag 15 (no result: S1P3 agonist, S1P1 ag-PAM)
COc1ccc2cc(C#N)c(N3CCN(Cc4nnnn4CCC(C)C)CC3)nc2c1	none
CCCC(c1nnnn1Cc1ccco1)N1CCN(c2cc(Cl)ccc2C)CC1 (configuration not stated)	5-HT1A blocker 51.2
CCCc1nnc2n1N=C(c1ccc(OC)c(OC)c1)CS2	5HT1E antag 63
Cc1onc(-c2c(Cl)cccc2Cl)c1C(=O)N1CCc2ccccc21	S1P3 agonist 7.4
CN(C)c1cc(-c2ccccc2)nc(N)n1	none
O=C(NC1CCCC1)C(c1ccsc1)N(Cc1ccco1)C(=O)Cc1cccs1 (configuration not stated)	5-HT1A blocker 58.1
CCCCn1c(=N)n(CC(O)COc2ccccc2)c2ccccc21 (configuration not stated)	5-HT1A blocker 54
O=C(Nc1ccc2c(c1)OCO2)c1cccc2c1C(=O)N(Cc1cccnc1)C2	none
CCn1c2ccccc2c2cc(Nc3cc(C)nc4ncnn34)ccc21	5-HT1A blocker 72, 5HT1E antag 70
O=C(c1cccs1)N(Cc1ccco1)Cc1cc2ccccc2[nH]c1=O	HTR1A agonist 51.5
CCCC1C2CN(C(C)C)CC=C2C(C#N)=C(N)C1(C#N)C#N (configuration not stated)	none
CC(C(=O)Nc1ccccc1C(=O)N1CCCC1)n1nnc2ccccc21 (configuration not stated)	none
CCCn1c(=N)n(CC(O)COc2cccc(C)c2)c2ccccc21 (configuration not stated)	none
CCOC(=O)c1ccc(S(=O)(=O)N2CCN(CC(=O)NC(=O)NC3CCCCC3)CC2)cc1	none
CC(=O)N1CCc2cc(S(=O)(=O)CCC(=O)N3CCN(C(=O)c4ccco4)CC3)ccc21	5HT1E antag 31
CCCn1c(=O)n(C)c(=O)c2c3oc(=O)c(NC(=O)c4ccc(F)cc4)cc3[nH]c21	none
Cc1nn(Cc2ccc(Cl)cc2)c(C)c1NC(=O)c1cc(-c2ccco2)on1	none
CCn1c(SCc2cc(=O)[nH]c3ccccc23)nc2c1c(=O)n(C)c(=O)n2C	none
O=S(=O)(CCSc1ccccn1)c1nc2ccccc2s1	S1P1 ag-PAM 88.1
CN(C)c1ccnc(NCc2ccccc2)c1C#N	HTR1A agonist 20.3
COc1ccccc1N1CCN(C(c2ccc(F)cc2)c2nnnn2C(C)C)CC1 (configuration not stated)	5-HT1A blocker 42.6
Cc1ncc(CO)c2c1OC(C)(C)OC2	HTR1A agonist 26.7
CCOc1ccccc1NC(=O)CN(c1cc(C)cc(C)c1)S(=O)(=O)c1c(C)noc1C	none
COc1cc(NC(=O)c2cccc3c2C(=O)N(Cc2cccnc2)C3)cc(OC)c1OC	5HT1E antag 30
Cc1ccc(OCCn2cc(/C(N)=N/O)c3ccccc32)cc1C	S1P1 ag-PAM 68.3, 5HT1E antag 35.7
CS(=O)c1nc(-c2ccc(Br)cc2)cc(-c2ccccc2)c1C#N (configuration not stated)	5-HT1A blocker 81, 5HT1E antag 43
CCOC(=O)c1sc(C)c2c1NC(C)(c1cccs1)NC2=O (configuration not stated)	none

Bioassay records (PubChem)
